Experimental data from ChEMBL document CHEMBL3792386, “Design, Synthesis, and Biological Evaluation of Novel Selenium (Se-NSAID) Molecules as Anticancer Agents” (J Med Chem, 2016).
Active and inactive are the calls of the source. No cut-off for these calls is given here.

What was measured:
[1] = system: HepG2; assay: Antiproliferative activity against human HepG2 cells assessed as reduction in cell viability after 48 hrs by MTT assay; assay type: functional, cell-based; conditions: HepG2, 48 h
Procedure, shortened: (§1)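 3000 cells/well incubated in triplicate with serial concentrations of compound for 24, 48 or 72 h at 37 °C. MTT (5.0 mg/mL solution) added 3 h before the end. Formazan dissolved in DMSO, absorbance read at 570 and 630 nm. Viability normalised to vehicle control. IC50 from non-linear regression (variable slope), mean ± SD of triplicates.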

[2] = Antiproliferative activity against human DU145 cells assessed as reduction in cell viability after 72 hrs by MTT assay; assay type: functional, cell-based; conditions: DU-145, 72 h; procedure, shortened: as §1
[3] = system: HCT-116; assay: Induction of apoptosis in human HCT116 cells assessed as early apoptotic cells at 2.5 uM after 24 hrs by annexin V/7-ADD staining-based flow cytometry (reference value: 5.20%); assay type: functional
[4] = system: NHDF; assay: Cytotoxicity against human NHDF at 1 to 10 uM after 48 hrs by MTT assay; assay type: cell-based
Procedure, shortened: (§2)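 Cells (HCT116, nHDF in serum-free fibroblast medium with growth kit, or MEFs) exposed to increasing compound concentrations for 48 h at 37 °C. Viability read by MTT: 3000 cells/well, triplicate, MTT 3 h before end, formazan in DMSO, absorbance 570/630 nm. Mean ± SD.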

[5] = system: HCT-116; assay: Induction of apoptosis in human HCT116 cells assessed as live cells at 10 uM after 24 hrs by 7-ADD and caspase 3/7 activity-based flow cytometry (reference value: 92.60%); assay type: functional
[6] = system: HCT-116; assay: Induction of apoptosis in human HCT116 cells assessed as late apoptotic cells at 10 uM after 24 hrs by 7-ADD and caspase 3/7 activity-based flow cytometry (reference value: 1.70%); assay type: functional
[7] = system: HCT-116; assay: Induction of apoptosis in human HCT116 cells assessed as late apoptotic cells at 5 uM after 24 hrs by annexin V/7-ADD staining-based flow cytometry (reference value: 1.65%); assay type: functional
[8] = system: NCI-H460; assay: Antiproliferative activity against human NCI-H460 cells assessed as reduction in cell viability after 72 hrs by MTT assay; assay type: functional, cell-based; conditions: NCI-H460, 72 h; procedure, shortened: as §1
[9] = system: HCT-116; assay: Induction of apoptosis in human HCT116 cells assessed as dead cells at 5 uM after 24 hrs by annexin V/7-ADD staining-based flow cytometry (reference value: 3.10%); assay type: functional
[10] = system: HepG2; assay: Antiproliferative activity against human HepG2 cells assessed as reduction in cell viability after 72 hrs by MTT assay; assay type: functional, cell-based; conditions: HepG2, 72 h; procedure, shortened: as §1
[11] = system: RKO; assay: Antiproliferative activity against human RKO cells assessed as reduction in cell viability after 72 hrs by MTT assay; assay type: functional, cell-based; procedure, shortened: as §1
[12] = Antiproliferative activity against human SKOV3 cells assessed as reduction in cell viability after 48 hrs by MTT assay; assay type: functional, cell-based; conditions: SK-OV-3, 48 h; procedure, shortened: as §1
[13] = system: MDA-MB-231; assay: Antiproliferative activity against human MDA-MB-231 cells assessed as reduction in cell viability after 24 hrs by MTT assay; assay type: functional, cell-based; conditions: MDA-MB-231, 24 h; procedure, shortened: as §1
[14] = system: MDA-MB-231; assay: Antiproliferative activity against human MDA-MB-231 cells assessed as reduction in cell viability after 72 hrs by MTT assay; assay type: functional, cell-based; conditions: MDA-MB-231, 72 h; procedure, shortened: as §1
[15] = system: HCT-116; assay: Cytotoxicity against human HCT116 cells assessed as reduction in cell viability after 48 hrs MTT assay; assay type: functional, cell-based; procedure, shortened: as §2
[16] = system: HCT-116; assay: Induction of cell cycle arrest in human HCT116 cells assessed as accumulation at G1 phase at 5 uM after 24 hrs by propidium iodide staining-based flow cytometry (reference value: 28%); assay type: functional
[17] = system: HCT-116; assay: Induction of apoptosis in human HCT116 cells assessed as live cells at 10 uM after 24 hrs by annexin V/7-ADD staining-based flow cytometry (reference value: 90.05%); assay type: functional
[18] = system: MDA-MB-231; assay: Antiproliferative activity against human MDA-MB-231 cells assessed as reduction in cell viability after 48 hrs by MTT assay; assay type: functional, cell-based; conditions: MDA-MB-231, 48 h; procedure, shortened: as §1
[19] = system: HCT-116; assay: Induction of cell cycle arrest in human HCT116 cells assessed as reduction of G2/M phase at 5 uM after 24 hrs by propidium iodide staining-based flow cytometry (reference value: 24%); assay type: functional; parameters: scale not given: the % may be the effect or the level left
[20] = system: HCT-116; assay: Induction of ROS generation in human HCT116 cells at 5 uM after 3 hrs by flow cytometry (reference value: 8.06%); assay type: functional
[21] = system: HCT-116; assay: Induction of apoptosis in human HCT116 cells assessed as dead cells at 5 uM after 24 hrs by 7-ADD and caspase 3/7 activity-based flow cytometry (reference value: 3.25%); assay type: functional
[22] = system: HCT-116; assay: Induction of apoptosis in human HCT116 cells assessed as live cells at 5 uM after 24 hrs by 7-ADD and caspase 3/7 activity-based flow cytometry (reference value: 92.60%); assay type: functional
[23] = system: HCT-116; assay: Induction of apoptosis in human HCT116 cells assessed as early apoptotic cells at 2.5 uM after 24 hrs by 7-ADD and caspase 3/7 activity-based flow cytometry (reference value: 2.45%); assay type: functional
[24] = Antiproliferative activity against human SKOV3 cells assessed as reduction in cell viability after 24 hrs by MTT assay; assay type: functional, cell-based; conditions: SK-OV-3, 24 h; procedure, shortened: as §1
[25] = system: HCT-116; assay: Induction of apoptosis in human HCT116 cells assessed as cleaved PARP level at 1 to 10 uM after 24 hrs by Western blot method; assay type: functional, cell-based
Procedure, shortened: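 HCT116 lysates after 24 h treatment made in RIPA buffer with protease and phosphatase inhibitors. Resolved by SDS-PAGE (4-12%), transferred to PVDF, probed for PARP with β-actin as loading control, detected by ECL.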

[26] = Antiproliferative activity against human DU145 cells assessed as reduction in cell viability after 48 hrs by MTT assay; assay type: functional, cell-based; conditions: DU-145, 48 h; procedure, shortened: as §1
[27] = system: HCT-116; assay: Induction of apoptosis in human HCT116 cells assessed as late apoptotic cells at 10 uM after 24 hrs by annexin V/7-ADD staining-based flow cytometry (reference value: 1.65%); assay type: functional
[28] = system: HCT-116; assay: Induction of apoptosis in human HCT116 cells assessed as live cells at 2.5 uM after 24 hrs by annexin V/7-ADD staining-based flow cytometry (reference value: 90.05%); assay type: functional
[29] = system: HCT-116; assay: Induction of ROS generation in human HCT116 cells at 5 uM after 6 hrs by flow cytometry (reference value: 6%); assay type: functional
[30] = Antiproliferative activity against human HCT116 cells assessed as reduction in cell viability after 24 hrs by MTT assay; assay type: functional, cell-based; conditions: HCT-116, 24 h; procedure, shortened: as §1
[31] = system: HCT-116; assay: Induction of apoptosis in human HCT116 cells assessed as early apoptotic cells at 10 uM after 24 hrs by 7-ADD and caspase 3/7 activity-based flow cytometry (reference value: 2.45%); assay type: functional
[32] = Antiproliferative activity against human HCT116 cells assessed as reduction in cell viability after 72 hrs by MTT assay; assay type: functional, cell-based; conditions: HCT-116, 72 h; procedure, shortened: as §1
[33] = system: HCT-116; assay: Induction of apoptosis in human HCT116 cells assessed as live cells at 2.5 uM after 24 hrs by 7-ADD and caspase 3/7 activity-based flow cytometry (reference value: 92.60%); assay type: functional
[34] = system: UACC-903; assay: Antiproliferative activity against human UACC-903 cells assessed as reduction in cell viability after 48 hrs by MTT assay; assay type: functional, cell-based; conditions: UACC-903, 48 h; procedure, shortened: as §1

`CC(=O)Oc1ccccc1C(=O)NCC[Se]C#N` gave an IC50 [1] of 5 µM, an IC50 [2] of 2900 nM and an Activity [3] of 13.65%. For the same compound, the Activity [4] was “Non-toxic”, the Activity [5] was 13.25% and the Activity [6] was 46.85%. For the same compound, the Activity [7] was 31.35%, the IC50 [8] was 1300 nM and the Activity [9] was 1.3%. The IC50 [10] was 4.3 µM, the IC50 [11] was 2900 nM and the IC50 [12] was 5.3 µM. For the same compound, the IC50 [13] was 21.1 µM, the IC50 [14] was 6 µM and the Activity [15] was “Active”. The Activity [16] was 68%, the Activity [17] was 14.45% and the IC50 [18] was 5.5 µM. For the same compound, the Activity [19] was 19%, the Activity [20] was 9.16% and the Activity [21] was 2.65%. It also gave an Activity [22] of 20.55%, an Activity [23] of 28.45% and an IC50 [24] of over 50 µM. For the same compound, the Activity [25] was “Active”, the IC50 [26] was 3.4 µM and the Activity [27] was 51.55%. It also gave an Activity [28] of 76.8%, an Activity [29] of 13.12% and an IC50 [30] of 16.2 µM. The Activity [31] was 37.65%, the IC50 [32] was 2100 nM and the Activity [33] was 60.4%. The IC50 [34] was 4 µM.
